A selection: hits, their analogues and other compounds. The true share with any hit is near 11%.
M1 ag: M1 muscarinic receptor agonists, primary screen, CHO-M1 cells, Fluo-4 calcium, agonist mode; Muscarinic acetylcholine receptor M1; AID 626, 2007; B-score at 10 µM; 64,000 compounds, 3% hits; Fluo-4 calcium fluorescence; active compounds read high;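 active = fluorescence rise, raw or as B-score row- and column-corrected plate score, outside the 99.7% band of its plate's samples, either direction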
D1 allo mod: D1 CRE-luciferase signal change, two-sided – cell-based, HEK293 D1, dopamine EC30, D1 allosteric modulator project, primary screen; dopamine EC30 potentiation; actives deviate in either direction; B-score at 10 µM; 58,000 compounds, 5.9% hits;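 active = luminescence count or its row- and column-corrected plate score outside the 99.7% band of the plate's sample wells, on either side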
Target sequence (P21728 whole entry, looked up): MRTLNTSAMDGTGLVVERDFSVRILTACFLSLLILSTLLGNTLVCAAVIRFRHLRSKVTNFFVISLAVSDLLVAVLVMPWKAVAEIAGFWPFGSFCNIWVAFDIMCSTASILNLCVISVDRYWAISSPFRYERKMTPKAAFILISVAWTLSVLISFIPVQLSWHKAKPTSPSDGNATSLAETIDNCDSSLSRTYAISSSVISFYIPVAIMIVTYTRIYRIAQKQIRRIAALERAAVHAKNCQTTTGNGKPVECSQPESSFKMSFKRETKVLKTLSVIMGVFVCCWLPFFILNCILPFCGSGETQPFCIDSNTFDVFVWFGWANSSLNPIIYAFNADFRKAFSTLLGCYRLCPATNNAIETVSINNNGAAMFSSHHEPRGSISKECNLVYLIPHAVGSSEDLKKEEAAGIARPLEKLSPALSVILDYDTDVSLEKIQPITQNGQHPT
S1P1 ag pot: S1P1 agonists and agonism potentiators, primary screen, cell-based, primary and confirmation screens, CRE-bla reporter; Sphingosine 1-phosphate receptor 1 (Homo sapiens), P21453; S1P1 CRE-bla cells, forskolin, beta-lactamase FRET, potentiator mode; S1P1 agonist co-added at EC20, 2 nM; 100% = saturating reference agonist, 0% = basal; activation, % at 9.5 µM; 56,000 compounds, 0.57% hits; AID 449, 2006;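 active = activation above a cutoff set at the mean activation of all tested compounds plus 3 SD, cut at about 54% in these data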;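 also: forskolin at 4 µM as EC80 and the EC20 agonist is SEW2871; 100% = SEW2871 at its EC100 plus forskolin at EC80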
M1 antag: antagonists of rat M1 muscarinic receptor | Muscarinic acetylcholine receptor M1 (Rattus norvegicus), P08482 | CHO-M1 cells, Fluo-4 calcium, ACh EC80 antagonist mode; active compounds read low | 64,000 compounds, 3.4% hits | B-score at 10 µM | AID 628, 2007;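 active = calcium fluorescence response, raw or row-and-column corrected B-score, differing from the plate sample mean either way at a set confidence level, mostly lower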
S1P3 ag: human S1P3 receptor agonists, primary screen, cell-based, primary and confirmation, NFAT-BLA reporter; activation, % at 4.5 µM; S1P3 NFAT-BLA reporter cells, agonism, FRET ratio; relative to 1 µM S1P, basal subtracted; 60,000 compounds, 0.1% hits; AID 373, 2006; Sphingosine 1-phosphate receptor 3 (Homo sapiens), Q99500;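 active = activation above the screen-wide mean plus 3 SD, cut at about 4.5% in these data, passing the limit was not always enough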
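Assay system: CHO cells stably expressing human S1P3, Gα16 and NFAT-β-lactamase reporter. Timing: overnight plating, 4 h compound 37 °C, 2 h substrate RT. Signal: β-lactamase FRET emission ratio 460/535 nm. Measure: percent activation versus median 1 µM S1P response, basal-subtracted, per plate. Repeats: primary screen single test, confirmation screen in triplicate.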
M1 antag conf: rat M1 muscarinic receptor antagonists, confirmation, CHO cells, Fluo-4 calcium, duplicate | AID 677, 2007 | 1,700 compounds, 43% hits | calcium response (max-min fluorescence) at 10 µM | ACh EC80 antagonism; active compounds read low | shares compounds with M1 antag;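 active = calcium response below the same-plate mean of wells given acetylcholine alone at its 80%-effect dose, minus 3 SD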;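 also: raw fluorescence intensity difference in arbitrary instrument units and not normalized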
mGluR4 antag: human mGluR4 response to M1 antagonist hits, M1 allosteric modulator project, cell-based, antagonist mode, secondary assay 1. fluorescence response (max-min) at 10 µM. CHO-mGluR4 calcium flux, Fluo-4 fluorescence, glutamate EC80; active compounds read low. 1,700 compounds, 0.9% hits. shares compounds with M1 antag;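 active = fluorescence response below the plate's average for near-maximal glutamate wells, less 3 SD of those wells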;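 also: raw unnormalized fluorescence span taken in the window right after glutamate addition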
Active calls of the source: *.

Results for Cc1sc2nc(CN(Cc3cccs3)C(=O)NC3CCCCC3)[nH]c(=O)c2c1C ?
M1 ag: -0.25; D1 allo mod: -0.038; S1P1 ag pot: 45; M1 antag: 1.5; S1P3 ag: -1

How did Cc1ccc(C(C(=O)NC2CCCC2)N(Cc2cccnc2)C(=O)c2snc(C(N)=O)c2N)o1 (stereo not given) do in these assays?
M1 ag: -0.028; D1 allo mod: 0.0015; S1P1 ag pot: -19; M1 antag: -0.32*; S1P3 ag: -1; M1 antag conf: 600; mGluR4 antag: 221

Results for CCCC(C)C(=O)Nc1ccc(Cl)cn1 (stereo not given) ?
M1 ag: 1.1; D1 allo mod: -0.41; S1P1 ag pot: 5; M1 antag: -0.086; S1P3 ag: 0

How did COc1ccc(N(C)S(=O)(=O)c2cccc(C(=O)NC3=NCCS3)c2)cc1 do in these assays?
M1 ag: 0.18; D1 allo mod: -1.1; M1 antag: -0.008

Results for COc1ccc(-n2ncc3c(NCCCN4CCOCC4)ncnc32)cc1 ?
M1 ag: 0.11; D1 allo mod: -2.1; S1P1 ag pot: -8; M1 antag: -0.021; S1P3 ag: -1

What do the screens show for `Cn1c(CCN2CCCCC2)nc2cc(NS(=O)(=O)c3ccc(Cl)cc3)ccc21`?
M1 ag: -0.92; D1 allo mod: -1.3; S1P1 ag pot: -3; M1 antag: -3.1*; S1P3 ag: 0; M1 antag conf: 305*; mGluR4 antag: 243

Results for CCOc1ccc(NC(=O)CN(c2ccc(OC)cc2)S(C)(=O)=O)cc1 ?
M1 ag: -0.69; D1 allo mod: -0.62; S1P1 ag pot: -1; M1 antag: -3.5*; S1P3 ag: -1; M1 antag conf: 612; mGluR4 antag: 241

What do the screens show for `CCCc1cc(=O)[nH]c(SCC(=O)N(C)C2CCS(=O)(=O)C2)n1` (stereo not given)?
M1 ag: -1.1; D1 allo mod: -0.16; S1P1 ag pot: 2; M1 antag: -0.0071; S1P3 ag: 0

What do the screens show for `CCN(CC)CCCN1C(=O)c2oc3ccccc3c(=O)c2C1c1cc(OC)ccc1OC` (stereo not given)?
M1 ag: -0.92; D1 allo mod: -0.67; S1P1 ag pot: -10; M1 antag: -1.9*; S1P3 ag: -1; M1 antag conf: 644; mGluR4 antag: 270

How did CCCC(=O)Nc1c2c(nn1-c1ccc(C)cc1C)CSC2 do in these assays?
M1 ag: 0.12; D1 allo mod: -0.051; S1P1 ag pot: -31; M1 antag: 0.18; S1P3 ag: 0

What do the screens show for `Cc1c(C(=O)OC(C)CCN(C)C)oc2ccccc12` (stereo not given)?
M1 ag: -0.6; D1 allo mod: -1.3; S1P1 ag pot: 8; M1 antag: -13*; S1P3 ag: -1; M1 antag conf: 18*; mGluR4 antag: 261

What do the screens show for `O=C(O)c1ccc(COc2ccccc2Cl)cc1`?
M1 ag: -0.38; D1 allo mod: 0.27; S1P1 ag pot: -6; M1 antag: 1.5; S1P3 ag: -1

How did CN1CCc2c(c3ccccc3n2Cc2ccccc2)C1 do in these assays?
M1 ag: -0.61; S1P1 ag pot: 2; M1 antag: -3.9*; S1P3 ag: -1; M1 antag conf: 231*; mGluR4 antag: 251

How did Cc1csc(SCCn2c(N3CCCC3)nc3c2c(=O)[nH]c(=O)n3C)n1 do in these assays?
M1 ag: -0.12; D1 allo mod: -1.2; S1P1 ag pot: 11; M1 antag: 0.61; S1P3 ag: 0
